The source made the active and inactive calls. The calls are words filed in the database; no cut-off is given here.
Key:
[1] = test system: Radical scavenging activity; assay: Antioxidant activity assessed as DPPH free radical scavenging activity at 100 uM after 60 mins by spectrophotometric analysis; type: functional
Summary of the method: (§1)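 0.05 mM DPPH in absolute ethanol mixed with an equal volume of compound in DMSO (final 100 μM). Shaken and left 20 or 60 min, then absorbance read at 517 nm and percent activity calculated. Three replicates, averaged.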

[2] = test system: Influenza A virus; assay: Antiviral activity against Influenza A virus H1N1 infected in MDCK cells assessed as inhibition of virus-induced cytopathic effect at 0.32 to 100 uM; type: functional, organism-based
Summary of the method: (§2)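 Confluent MDCK monolayers were infected in the presence of the compound at 100, 40, 8, 1.6 and 0.32 μM. Viral cytopathicity was scored once it was complete in untreated infected control cultures.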

[3] = test system: Human immunodeficiency virus 1; assay: Antiviral activity against HIV1 3B infected in human CEM cells assessed as inhibition of virus-induced CEM giant cell formation at 0.32 to 100 uM after 4 days; type: functional, organism-based; details: CCRF-CEM
Summary of the method: (§3)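 CEM cells (~3 × 10^5 cells/cm³) exposed to 100 CCID50/ml of virus and seeded into wells holding compound dilutions. Incubated 4 days at 37 °C, then giant cell formation examined microscopically.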

[4] = test system: Radical scavenging activity; assay: Antioxidant activity assessed as DPPH free radical scavenging activity at 100 uM after 20 mins by spectrophotometric analysis; type: functional; summary of the method: as §1
[5] = test system: NCI-H460; assay: Cytostatic activity against human NCI-H460 cells after 72 hrs by MTT assay; type: functional, cell-based; details: NCI-H460, 72 h
Summary of the method: (§4)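 Monolayers in DMEM with 10% FBS, 2 mM L-glutamine and penicillin/streptomycin, 37 °C, 5% CO2. Seeded at 1–3 × 10^4 cells/ml, then compound added in tenfold dilutions (10⁻⁸–10⁻⁴ M) for 72 h. MTT read at 570 nm; percent growth taken against time-zero and untreated controls. IC50 by linear regression; quadruplicate, at least two experiments.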

[6] = test system: Punta Toro virus; assay: Antiviral activity against Punta Toro virus infected in african green monkey Vero cells assessed as inhibition of virus-induced cytopathic effect at 0.32 to 100 uM; type: functional, organism-based
Summary of the method: (§5)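 Confluent cell cultures were infected with 100 CCID50 of virus in the presence of test compound at 100, 40, 8, 1.6 and 0.32 μM. Cytopathic effect was scored once it was complete in untreated infected controls.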

[7] = test system: Respiratory syncytial virus; assay: Antiviral activity against RSV infected in human cervix carcinoma cells assessed as inhibition of virus-induced cytopathic effect at 0.32 to 100 uM; type: functional, organism-based; summary of the method: as §5
[8] = test system: CCRF-CEM; assay: Cytostatic activity against human CEM cells after 3 days by coulter counter analysis; type: functional, cell-based; details: 72 h
Summary of the method: (§6)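 300,000–500,000 cells/ml mixed 1:1 with compound dilutions and incubated at 37 °C for 2 days (L1210) or 3 days (CEM, HeLa). Cell number counted with a Coulter counter; HeLa trypsinized before counting.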

[9] = test system: MCF7; assay: Cytostatic activity against human MCF7 cells after 72 hrs by MTT assay; type: functional, cell-based; details: MCF7, 72 h; summary of the method: as §4
[10] = test system: HCT-116; assay: Cytostatic activity against human HCT116 cells after 72 hrs by MTT assay; type: functional, cell-based; details: HCT-116, 72 h; summary of the method: as §4
[11] = test system: Coxsackievirus B4; assay: Antiviral activity against Coxsackievirus B4 infected in human cervix carcinoma cells assessed as inhibition of virus-induced cytopathic effect at 0.32 to 100 uM; type: functional, organism-based; summary of the method: as §5
[12] = test system: Human alphaherpesvirus 2; assay: Antiviral activity against HSV2 G infected in human lung fibroblast assessed as inhibition of virus-induced cytopathic effect at 0.32 to 100 uM; type: functional, organism-based; details: strain G; summary of the method: as §5
[13] = test system: Coxsackievirus B4; assay: Antiviral activity against Coxsackievirus B4 infected in african green monkey Vero cells assessed as inhibition of virus-induced cytopathic effect at 0.32 to 100 uM; type: functional, organism-based; summary of the method: as §5
[14] = test system: L1210; assay: Cytostatic activity against mouse L1210 cells after 2 days by coulter counter analysis; type: functional, cell-based; details: L1210, 48 h; summary of the method: as §6
[15] = Antioxidant activity assessed as inhibition of AAPH-induced linoleic acid lipid peroxidation by measuring conjugated diene hydroperoxide level; type: functional; set-up: concentration or dose not given beside the values; details: dose or concentration not given here
Summary of the method: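 Linoleic acid sodium salt (10 μL of 16 mM) in 0.05 M phosphate buffer pH 7.4 at 37 °C. Oxidation started under air with 50 μL of 40 mM AAPH. Conjugated diene hydroperoxide formation followed as absorbance rise at 234 nm; control contains the same DMSO level. At least triplicate.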

[16] = test system: Sindbis virus; assay: Antiviral activity against Sindbis virus infected in african green monkey Vero cells assessed as inhibition of virus-induced cytopathic effect at 0.32 to 100 uM; type: functional, organism-based; summary of the method: as §5
[17] = test system: Vesicular stomatitis virus; assay: Antiviral activity against VSV infected in human lung fibroblast assessed as inhibition of virus-induced cytopathic effect at 0.32 to 100 uM; type: functional, organism-based
[18] = test system: Vaccinia virus; assay: Antiviral activity against Vaccinia virus infected in human lung fibroblast assessed as inhibition of virus-induced cytopathic effect at 0.32 to 100 uM; type: functional, organism-based; details: Orthopoxvirus vaccinia
[19] = test system: Human alphaherpesvirus 1; assay: Antiviral activity against HSV1 KOS infected in human lung fibroblast assessed as inhibition of virus-induced cytopathic effect at 0.32 to 100 uM; type: functional, organism-based; summary of the method: as §5
[20] = test system: HeLa; assay: Cytostatic activity against human HeLa cells after 3 days by coulter counter analysis; type: functional, cell-based; details: 72 h; summary of the method: as §6
[21] = test system: Glycine max; assay: Inhibition of soybean LOX assessed as conversion of sodium linoleate to 13- hydroperoxylinoleic acid at 100 uM
[22] = test system: Feline coronavirus; assay: Antiviral activity against Feline coronavirus infected in feline CRFK cells assessed as inhibition of virus-induced cytopathic effect at 0.32 to 100 uM; type: functional, organism-based; summary of the method: as §5
[23] = test system: Human immunodeficiency virus 2; assay: Antiviral activity against HIV2 ROD infected in human CEM cells assessed as inhibition of virus-induced CEM giant cell formation at 0.32 to 100 uM after 4 days; type: functional, organism-based; details: ISOLATE ROD, CCRF-CEM; summary of the method: as §3
[24] = test system: Mammalian orthoreovirus 1; assay: Antiviral activity against Reovirus-1 infected in african green monkey Vero cells assessed as inhibition of virus-induced cytopathic effect at 0.32 to 100 uM; type: functional, organism-based; summary of the method: as §5
[25] = test system: Vesicular stomatitis virus; assay: Antiviral activity against Vesicular stomatitis virus infected in human cervix carcinoma cells assessed as inhibition of virus-induced cytopathic effect at 0.32 to 100 uM; type: functional, organism-based
Summary of the method: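 Confluent human cervix carcinoma (HeLa) cultures received 100 CCID50 of VSV together with the compound at 100, 40, 8, 1.6 or 0.32 μM. Cytopathicity was read at the point of full CPE in infected, untreated control wells.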

[26] = test system: Influenza A virus; assay: Antiviral activity against Influenza A virus H3N2 infected in MDCK cells assessed as inhibition of virus-induced cytopathic effect at 0.32 to 100 uM; type: functional, organism-based; summary of the method: as §2
[27] = test system: Human respirovirus 3; assay: Antiviral activity against Parainfluenza virus 3 infected in african green monkey Vero cells assessed as inhibition of virus-induced cytopathic effect at 0.32 to 100 uM; type: functional, organism-based; summary of the method: as §5
[28] = test system: Influenza B virus; assay: Antiviral activity against Influenza B virus infected in MDCK cells assessed as inhibition of virus-induced cytopathic effect at 0.32 to 100 uM; type: functional, organism-based; summary of the method: as §2
[29] = test system: Felid alphaherpesvirus 1; assay: Antiviral activity against Feline herpesvirus infected in feline CRFK cells assessed as inhibition of virus-induced cytopathic effect at 0.32 to 100 uM; type: functional, organism-based; summary of the method: as §5

Row | SMILES | Activity [1] | inhibition [2] | inhibition [3] | Activity [4] | IC50 [5] [µM] | inhibition [6] | inhibition [7] | IC50 [8] [µM] | IC50 [9] [µM] | IC50 [10] [µM] | inhibition [11] | inhibition [12] | inhibition [13] | inhibition [15] [%] | inhibition [16] | inhibition [17] | inhibition [18] | inhibition [19] | inhibition [21] | inhibition [22] | further results
1 | CC(C(=O)NNC(=O)NNC(=O)NOCc1ccccc1)c1cccc(Cc2ccccc2)c1 (centres undefined) | 19% | inactive | inactive | 10% | > 100 | inactive | inactive | 96 | 19 | 64 | inactive | inactive | inactive | 100 | inactive | inactive | inactive | inactive | inactive | inactive | IC50 [14]: 102 µM; IC50 [20]: 76 µM; inhibition [23]: inactive; inhibition [24]: inactive; inhibition [25]: inactive; inhibition [26]: inactive; inhibition [27]: inactive; inhibition [28]: inactive; inhibition [29]: inactive
2 | CC(C(=O)NNC(=O)NNC(=O)NO)c1cccc(Cc2ccccc2)c1 (centres undefined) | 53% | inactive | inactive | 28% | > 100 | inactive | inactive | > 250 | > 100 | > 100 | inactive | inactive | inactive | 28 | inactive | inactive | inactive | inactive | 1% | inactive | IC50 [14]: > 250 µM; IC50 [20]: ≥ 250 µM; inhibition [23]: inactive; inhibition [24]: inactive; inhibition [25]: inactive; inhibition [26]: inactive; inhibition [27]: inactive; inhibition [28]: inactive; inhibition [29]: inactive
3 | CC(C)Cc1ccc(C(C)C(=O)NNC(=O)NCc2ccccc2)cc1 (centres undefined) | inactive | inactive | inactive | inactive | 59 | inactive | inactive | 74 | 29 | 34 | inactive | inactive | inactive | 12 | inactive | inactive | inactive | inactive | inactive | inactive | IC50 [14]: 110 µM; IC50 [20]: 173 µM; inhibition [23]: inactive; inhibition [24]: inactive; inhibition [25]: inactive; inhibition [26]: inactive; inhibition [27]: inactive; inhibition [28]: inactive; inhibition [29]: inactive
4 | Cc1c(C)c2c(c(C)c1O)CCC(C)(C(=O)O)O2 (centres undefined) |  |  |  |  |  |  |  |  |  |  |  |  |  | 63 |  |  |  |  |  |  | 
5 | CC(Cc1ccc(O)c(O)c1)C(C)Cc1ccc(O)c(O)c1 (centres undefined) | 91% |  |  | 80% |  |  |  |  |  |  |  |  |  |  |  |  |  |  |  |  | 
6 | CC(C(=O)NNC(=O)NNC(=O)NOCc1ccccc1)c1cccc(Oc2ccccc2)c1 (centres undefined) | 15% | inactive | inactive | 8% | > 100 | inactive | inactive | 90 | 26 | 84 | inactive | inactive | inactive | 26 | inactive | inactive | inactive | inactive | inactive | inactive | IC50 [14]: 103 µM; inhibition [23]: inactive; inhibition [24]: inactive; inhibition [25]: inactive; inhibition [26]: inactive; inhibition [27]: inactive; inhibition [28]: inactive; inhibition [29]: inactive
7 | CC(C(=O)NNC(=O)NC1CCCCC1)c1cccc(Cc2ccccc2)c1 (centres undefined) | 10% | inactive | inactive | 3% | 23 | inactive | inactive | 25 | 16 | 22 | inactive | inactive | inactive | 31 | inactive | inactive | inactive | inactive | 10% | inactive | IC50 [20]: 45 µM; inhibition [23]: inactive; inhibition [24]: inactive; inhibition [25]: inactive; inhibition [26]: inactive; inhibition [27]: inactive; inhibition [28]: inactive; inhibition [29]: inactive
8 | CC(C)Cc1ccc(C(C)C(=O)NNC(=O)NNC(=O)NOCc2ccccc2)cc1 (centres undefined) | 18% | inactive | inactive | 11% | 71 | inactive | inactive | 106 | 19 | 56 | inactive | inactive | inactive | 13 | inactive | inactive | inactive | inactive | inactive | inactive | IC50 [20]: 98 µM; inhibition [23]: inactive; inhibition [24]: inactive; inhibition [25]: inactive; inhibition [26]: inactive; inhibition [27]: inactive; inhibition [28]: inactive; inhibition [29]: inactive
